Test results from ChEMBL document CHEMBL4190262, “Tuning of β-glucosidase and α-galactosidase inhibition by generation and in situ screening of a library of pyrrolidine-triazole hybrid molecules” (Eur J Med Chem, 2017).
pIC50: −log10 of the molar value. Active and inactive are the calls of the source. The calls are words filed in the database; no cut-off is given here.

Assays:
[1] = target: Beta-galactosidase (Escherichia coli) (UniProt Q8VNN2); test: Inhibition of Escherichia coli beta-galactosidase at 1 mM using p-nitrophenyl glycopyranoside preincubated for 5 mins followed by substrate addition measured after 20 mins by visible absorption spectroscopic method relative to control
Beta-galactosidase (Escherichia coli), sequence (Q8VNN2 whole entry, looked up): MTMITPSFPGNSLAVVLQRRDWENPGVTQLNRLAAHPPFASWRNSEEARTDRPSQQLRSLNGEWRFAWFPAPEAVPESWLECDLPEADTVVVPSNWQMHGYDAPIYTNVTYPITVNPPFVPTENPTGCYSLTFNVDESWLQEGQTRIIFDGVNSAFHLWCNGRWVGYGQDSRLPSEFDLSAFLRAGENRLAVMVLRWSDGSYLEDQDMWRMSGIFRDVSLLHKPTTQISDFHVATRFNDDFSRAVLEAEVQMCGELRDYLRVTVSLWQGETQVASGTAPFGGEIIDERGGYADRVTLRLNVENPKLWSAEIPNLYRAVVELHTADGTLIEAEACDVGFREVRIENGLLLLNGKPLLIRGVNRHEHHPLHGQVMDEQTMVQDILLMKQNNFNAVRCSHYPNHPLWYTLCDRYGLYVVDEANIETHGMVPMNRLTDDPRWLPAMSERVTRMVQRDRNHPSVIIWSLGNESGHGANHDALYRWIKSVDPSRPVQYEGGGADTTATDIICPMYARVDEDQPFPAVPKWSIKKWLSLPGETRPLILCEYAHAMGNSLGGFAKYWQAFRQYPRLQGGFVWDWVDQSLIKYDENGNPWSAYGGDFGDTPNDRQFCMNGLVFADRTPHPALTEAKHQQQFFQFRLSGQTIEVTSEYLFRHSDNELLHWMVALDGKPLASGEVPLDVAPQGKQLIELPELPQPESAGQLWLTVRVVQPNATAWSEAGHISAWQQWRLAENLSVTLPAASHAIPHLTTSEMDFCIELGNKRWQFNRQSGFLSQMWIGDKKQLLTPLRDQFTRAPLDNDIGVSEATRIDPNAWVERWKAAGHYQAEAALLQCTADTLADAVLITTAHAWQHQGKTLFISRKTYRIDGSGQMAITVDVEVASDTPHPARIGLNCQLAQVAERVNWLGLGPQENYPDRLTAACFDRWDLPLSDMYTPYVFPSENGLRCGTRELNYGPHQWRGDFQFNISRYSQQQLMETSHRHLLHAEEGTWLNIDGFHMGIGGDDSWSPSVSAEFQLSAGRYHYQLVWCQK
Method in brief: (§1)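 Test compound at 1 mM in well. Mix: 0.01–0.5 units/mL enzyme plus 10 mM p-nitrophenyl glycopyranoside (aqueous solution), buffered to the enzyme's optimal pH. Enzyme and inhibitor preincubated 5 min at rt. Substrate then added and incubated 20 min at 37 °C. Stopped with sodium borate (pH 9.8). p-Nitrophenolate read at 405 nm. Duplicates averaged.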

Bos taurus [2] = species on record: Bos taurus; test: Inhibition of bovine kidney alpha-L-fucosidase at 1 mM using p-nitrophenyl glycopyranoside preincubated for 5 mins followed by substrate addition measured after 20 mins by visible absorption spectroscopic method relative to control; method in brief: as §1
[3] = target: Alpha-galactosidase (Coffea arabica) (UniProt Q42656); test: Inhibition of coffee beans alpha-galactosidase at 1 mM using p-nitrophenyl glycopyranoside preincubated for 5 mins followed by substrate addition measured after 20 mins by visible absorption spectroscopic method relative to control; method in brief: as §1
Alpha-galactosidase (Coffea arabica), sequence (Q42656 16-378 limits assumed): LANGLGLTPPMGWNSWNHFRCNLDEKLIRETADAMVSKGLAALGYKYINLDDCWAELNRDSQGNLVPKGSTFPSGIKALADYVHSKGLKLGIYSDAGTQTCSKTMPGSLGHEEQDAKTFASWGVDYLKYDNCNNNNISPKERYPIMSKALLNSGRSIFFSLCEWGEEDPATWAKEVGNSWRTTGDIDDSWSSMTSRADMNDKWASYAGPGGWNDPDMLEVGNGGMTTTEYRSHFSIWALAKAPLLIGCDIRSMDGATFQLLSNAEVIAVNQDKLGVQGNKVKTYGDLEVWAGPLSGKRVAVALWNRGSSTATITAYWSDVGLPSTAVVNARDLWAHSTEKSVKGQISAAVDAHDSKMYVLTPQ

Alpha-galactosidase = Alpha-galactosidase (Coffea arabica, UniProt Q42656); test: Inhibition of coffee beans alpha-galactosidase using p-nitrophenyl glycopyranoside preincubated for 5 mins followed by substrate addition measured after 20 mins by visible absorption spectroscopic method
Alpha-galactosidase, sequence (Q42656 whole entry): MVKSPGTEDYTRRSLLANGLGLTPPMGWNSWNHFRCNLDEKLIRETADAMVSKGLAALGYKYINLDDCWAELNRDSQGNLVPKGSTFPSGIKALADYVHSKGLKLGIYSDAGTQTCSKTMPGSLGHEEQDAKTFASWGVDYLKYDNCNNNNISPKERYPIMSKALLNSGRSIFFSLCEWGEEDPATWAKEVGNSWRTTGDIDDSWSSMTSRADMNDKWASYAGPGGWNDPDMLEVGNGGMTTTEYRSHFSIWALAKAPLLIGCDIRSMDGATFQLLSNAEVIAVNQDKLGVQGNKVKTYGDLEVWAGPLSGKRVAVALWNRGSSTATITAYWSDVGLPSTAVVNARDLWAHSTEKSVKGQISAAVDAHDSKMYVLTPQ
Method in brief: (§2)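 IC50 determined only for compounds giving ≥80% inhibition at 1 mM, read from plots of % inhibition versus inhibitor concentration. p-Nitrophenyl glycopyranoside substrate (10 mM solution) at the enzyme's optimal pH, with 0.01–0.5 units/mL enzyme. 5 min rt preincubation with enzyme, then 20 min at 37 °C. Borate stop (pH 9.8), absorbance at 405 nm. Duplicates averaged.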

[4] = target: T1, Beta-galactosidase (Aspergillus oryzae) (UniProt B7VU80); test: Inhibition of Aspergillus oryzae beta-galactosidase at 1 mM using p-nitrophenyl glycopyranoside preincubated for 5 mins followed by substrate addition measured after 20 mins by visible absorption spectroscopic method relative to control; method in brief: as §1
T1 sequence (whole entry): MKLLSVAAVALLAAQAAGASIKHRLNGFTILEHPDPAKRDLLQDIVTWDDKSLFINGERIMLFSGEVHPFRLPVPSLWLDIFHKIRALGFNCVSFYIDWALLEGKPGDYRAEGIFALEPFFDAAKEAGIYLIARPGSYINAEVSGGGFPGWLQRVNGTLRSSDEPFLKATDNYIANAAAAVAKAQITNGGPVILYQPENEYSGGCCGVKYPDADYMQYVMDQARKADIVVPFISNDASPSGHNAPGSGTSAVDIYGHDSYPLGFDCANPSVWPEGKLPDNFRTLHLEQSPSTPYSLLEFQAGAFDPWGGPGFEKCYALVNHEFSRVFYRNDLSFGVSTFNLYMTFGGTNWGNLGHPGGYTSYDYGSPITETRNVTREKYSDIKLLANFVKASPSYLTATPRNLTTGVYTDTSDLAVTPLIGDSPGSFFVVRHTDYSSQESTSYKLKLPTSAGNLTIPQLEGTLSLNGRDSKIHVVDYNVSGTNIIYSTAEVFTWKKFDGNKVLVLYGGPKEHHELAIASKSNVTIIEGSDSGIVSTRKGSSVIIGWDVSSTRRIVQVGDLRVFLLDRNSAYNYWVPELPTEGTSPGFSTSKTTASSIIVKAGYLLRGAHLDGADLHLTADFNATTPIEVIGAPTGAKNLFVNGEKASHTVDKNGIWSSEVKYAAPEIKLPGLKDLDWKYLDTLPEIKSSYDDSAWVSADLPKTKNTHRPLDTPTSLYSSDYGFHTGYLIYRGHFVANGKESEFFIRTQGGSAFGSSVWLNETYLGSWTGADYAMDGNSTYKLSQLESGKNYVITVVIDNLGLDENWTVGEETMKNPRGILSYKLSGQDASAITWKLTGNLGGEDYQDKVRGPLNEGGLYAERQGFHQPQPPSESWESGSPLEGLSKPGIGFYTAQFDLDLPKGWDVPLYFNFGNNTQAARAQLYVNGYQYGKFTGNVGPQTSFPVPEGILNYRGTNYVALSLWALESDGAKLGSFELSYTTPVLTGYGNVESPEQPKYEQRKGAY

Saccharomyces cerevisiae = test: Inhibition of yeast alpha glucosidase at 1 mM using p-nitrophenyl glycopyranoside preincubated for 5 mins followed by substrate addition measured after 20 mins by visible absorption spectroscopic method relative to control; method in brief: as §1
Oryza sativa = test: Inhibition of rice alpha-glucosidase at 1 mM using p-nitrophenyl glycopyranoside preincubated for 5 mins followed by substrate addition measured after 20 mins by visible absorption spectroscopic method relative to control; method in brief: as §1
Aspergillus niger = test: Inhibition of Aspergillus niger amyloglucosidase at 1 mM using p-nitrophenyl glycopyranoside preincubated for 5 mins followed by substrate addition measured after 20 mins by visible absorption spectroscopic method relative to control; method in brief: as §1
Prunus dulcis = test: Inhibition of almond beta-glucosidase at 1 mM using p-nitrophenyl glycopyranoside preincubated for 5 mins followed by substrate addition measured after 20 mins by visible absorption spectroscopic method relative to control; method in brief: as §1
[5] = target: T2, Alpha-mannosidase (Canavalia ensiformis) (UniProt C0HJB3); test: Inhibition of jack bean alpha-mannosidase at 1 mM using p-nitrophenyl glycopyranoside preincubated for 5 mins followed by substrate addition measured after 20 mins by visible absorption spectroscopic method relative to control; method in brief: as §1
T2 sequence (whole entry): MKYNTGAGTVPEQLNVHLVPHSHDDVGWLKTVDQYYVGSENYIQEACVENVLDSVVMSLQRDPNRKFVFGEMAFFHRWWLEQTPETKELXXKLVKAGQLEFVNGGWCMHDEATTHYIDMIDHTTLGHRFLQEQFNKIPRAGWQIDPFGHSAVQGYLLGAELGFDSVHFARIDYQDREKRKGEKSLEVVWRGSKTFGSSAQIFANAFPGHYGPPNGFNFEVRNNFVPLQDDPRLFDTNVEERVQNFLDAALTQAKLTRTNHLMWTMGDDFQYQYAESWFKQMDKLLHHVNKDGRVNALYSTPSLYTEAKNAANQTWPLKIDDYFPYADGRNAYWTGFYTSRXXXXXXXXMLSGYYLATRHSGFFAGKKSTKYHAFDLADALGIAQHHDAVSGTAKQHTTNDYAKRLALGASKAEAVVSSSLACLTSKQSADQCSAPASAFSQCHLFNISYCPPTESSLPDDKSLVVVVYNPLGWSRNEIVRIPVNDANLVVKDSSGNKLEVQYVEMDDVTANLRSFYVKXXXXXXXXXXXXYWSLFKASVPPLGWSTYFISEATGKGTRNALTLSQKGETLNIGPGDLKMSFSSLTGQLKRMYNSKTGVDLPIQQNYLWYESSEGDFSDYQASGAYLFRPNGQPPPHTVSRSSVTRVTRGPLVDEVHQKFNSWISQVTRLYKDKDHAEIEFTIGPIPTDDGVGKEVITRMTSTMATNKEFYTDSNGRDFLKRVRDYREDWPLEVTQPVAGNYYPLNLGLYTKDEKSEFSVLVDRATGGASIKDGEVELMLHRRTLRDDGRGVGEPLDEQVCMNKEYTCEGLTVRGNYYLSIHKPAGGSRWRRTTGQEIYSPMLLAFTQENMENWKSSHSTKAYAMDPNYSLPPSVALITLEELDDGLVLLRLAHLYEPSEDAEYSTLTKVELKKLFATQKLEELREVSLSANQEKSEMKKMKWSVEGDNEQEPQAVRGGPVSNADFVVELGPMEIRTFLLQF

Cornu aspersum = test: Inhibition of snail beta-mannosidase at 1 mM using p-nitrophenyl glycopyranoside preincubated for 5 mins followed by substrate addition measured after 20 mins by visible absorption spectroscopic method relative to control; method in brief: as §1
Canavalia ensiformis = test: Inhibition of jack bean beta-N-acetylglucosaminidase at 1 mM using p-nitrophenyl glycopyranoside preincubated for 5 mins followed by substrate addition measured after 20 mins by visible absorption spectroscopic method relative to control; method in brief: as §1
[6] = target: Alpha-galactosidase (Coffea arabica) (UniProt Q42656); test: Inhibition of coffee beans alpha-galactosidase at 50 uM using p-nitrophenyl glycopyranoside preincubated for 5 mins followed by substrate addition measured after 20 mins by visible absorption spectroscopic method relative to control
Method in brief: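 Crude triazoles from in situ CuAAC (ascorbate/CuSO4, 24 h rt, water-diluted) were screened at 50 μM per well, assuming full conversion. Enzyme was coffee bean α-galactosidase at pH 6, 37 °C, with p-nitrophenyl glycoside substrate and 405 nm read-out. Blanks of CuSO4, ascorbate and each alkyne were run.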

Bos taurus [7] = species on record: Bos taurus; test: Inhibition of bovine liver beta-glucosidase at 1 mM using p-nitrophenyl glycopyranoside preincubated for 5 mins followed by substrate addition measured after 20 mins by visible absorption spectroscopic method relative to control; method in brief: as §1
[8] = target: T3, Lysosomal acid glucosylceramidase (Homo sapiens, UniProt P04062); test: Inhibition of human lysosomal beta-glucocerebrosidase using 4-methylumbelliferyl-beta-D-glucopyranoside as substrate preincubated for 45 mins followed by substrate addition measured after 30 mins by fluorescence spectroscopic method
T3 sequence (P04062 whole entry): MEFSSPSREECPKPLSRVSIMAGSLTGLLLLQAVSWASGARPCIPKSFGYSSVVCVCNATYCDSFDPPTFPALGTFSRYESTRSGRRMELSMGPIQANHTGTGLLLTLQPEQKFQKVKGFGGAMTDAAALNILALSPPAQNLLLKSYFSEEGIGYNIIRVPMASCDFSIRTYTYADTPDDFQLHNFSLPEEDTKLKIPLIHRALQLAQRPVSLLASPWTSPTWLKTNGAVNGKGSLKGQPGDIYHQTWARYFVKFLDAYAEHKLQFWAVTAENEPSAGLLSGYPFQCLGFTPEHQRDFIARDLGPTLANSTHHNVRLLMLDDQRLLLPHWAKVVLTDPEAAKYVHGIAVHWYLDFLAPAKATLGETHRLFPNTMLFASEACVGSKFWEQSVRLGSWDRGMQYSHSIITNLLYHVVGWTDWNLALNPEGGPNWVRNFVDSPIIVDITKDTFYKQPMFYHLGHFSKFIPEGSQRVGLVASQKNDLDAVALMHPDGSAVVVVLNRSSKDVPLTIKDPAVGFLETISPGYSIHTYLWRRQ
Method in brief: (§3)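 Enzyme in 100 mM McIlvaine buffer pH 5.2 with 0.25% sodium taurocholate and 0.1% Triton X-100, with inhibitor. Preincubated at 0 °C for 45 min, then started with 3 mM 4-methylumbelliferyl glycoside substrate solution and incubated 30 min at 37 °C. Stopped with 400 mM glycine-NaOH pH 10.6. 4-Methylumbelliferone fluorescence read at ex 362/em 450 nm.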

[9] = target: T4, Alpha-galactosidase A (Homo sapiens) (UniProt P06280); test: Inhibition of human lysosomal alpha-galactosidase A at 1 mM using 4-methylumbelliferyl-alpha-D-galactopyranoside as substrate preincubated for 45 mins followed by substrate addition measured after 30 mins by fluorescence spectroscopic method relative to control; method in brief: as §3
T4 sequence (whole entry): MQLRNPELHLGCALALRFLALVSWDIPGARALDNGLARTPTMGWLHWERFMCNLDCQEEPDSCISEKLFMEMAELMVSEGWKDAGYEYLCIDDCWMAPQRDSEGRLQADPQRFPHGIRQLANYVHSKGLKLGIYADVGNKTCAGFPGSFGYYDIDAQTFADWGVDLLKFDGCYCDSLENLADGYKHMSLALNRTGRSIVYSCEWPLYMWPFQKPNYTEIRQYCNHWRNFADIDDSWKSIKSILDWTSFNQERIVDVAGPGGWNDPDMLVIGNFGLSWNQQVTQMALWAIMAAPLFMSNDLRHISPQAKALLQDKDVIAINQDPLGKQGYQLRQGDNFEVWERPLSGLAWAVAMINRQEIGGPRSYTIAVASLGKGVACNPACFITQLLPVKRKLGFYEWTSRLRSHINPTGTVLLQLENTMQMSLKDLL

Beta-galactosidase = target: T5, Beta-galactosidase (Bos taurus, UniProt Q58D55); test: Inhibition of bovine liver beta-galactosidase using p-nitrophenyl glycopyranoside preincubated for 5 mins followed by substrate addition measured after 20 mins by visible absorption spectroscopic method; method in brief: as §2
T5 sequence (Q58D55 whole entry): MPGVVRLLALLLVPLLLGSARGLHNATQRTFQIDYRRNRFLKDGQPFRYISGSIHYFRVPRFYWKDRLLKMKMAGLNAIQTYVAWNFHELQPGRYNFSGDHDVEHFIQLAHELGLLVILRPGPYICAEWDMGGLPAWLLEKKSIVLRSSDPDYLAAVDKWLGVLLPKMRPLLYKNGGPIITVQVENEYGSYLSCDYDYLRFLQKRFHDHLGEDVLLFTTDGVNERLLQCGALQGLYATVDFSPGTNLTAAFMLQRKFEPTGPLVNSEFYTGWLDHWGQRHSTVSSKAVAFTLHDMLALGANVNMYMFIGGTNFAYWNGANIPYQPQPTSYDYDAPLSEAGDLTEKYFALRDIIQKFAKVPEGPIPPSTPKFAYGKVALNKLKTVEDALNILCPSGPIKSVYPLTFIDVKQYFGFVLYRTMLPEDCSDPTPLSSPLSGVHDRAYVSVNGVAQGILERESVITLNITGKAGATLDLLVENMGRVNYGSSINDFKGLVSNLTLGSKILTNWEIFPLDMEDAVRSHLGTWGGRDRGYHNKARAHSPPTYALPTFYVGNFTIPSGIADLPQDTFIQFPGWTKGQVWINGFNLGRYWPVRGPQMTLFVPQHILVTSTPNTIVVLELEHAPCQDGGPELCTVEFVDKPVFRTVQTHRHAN

[10] = Selectivity ratio of IC50 for human lysosomal alpha-galactosidase A to IC50 for coffee beans alpha-galactosidase
[11] = Inhibition of almond beta-glucosidase using p-nitrophenyl glycopyranoside preincubated for 5 mins followed by substrate addition measured after 20 mins by visible absorption spectroscopic method; design: species or system Prunus dulcis; method in brief: as §2

For `[N-]=[N+]=NC[C@H]1NC[C@@H](O)[C@H]1O`, the inhibition [1] was “inactive”, the inhibition (Bos taurus [2]) was “inactive” and the inhibition [3] was 88%. For the same compound, the pIC50 (Alpha-galactosidase) was 3.90, the inhibition [4] was 50% and the inhibition (Saccharomyces cerevisiae) was “inactive”. For the same compound, the inhibition (Oryza sativa) was “inactive”, the inhibition (Aspergillus niger) was “inactive” and the inhibition (Prunus dulcis) was 89%. The inhibition [5] was 43%, the inhibition (Cornu aspersum) was “inactive” and the inhibition (Canavalia ensiformis) was “inactive”. The inhibition [6] was 38%.

Compound `COc1ccc2cc(-c3cn(C[C@H]4NC[C@@H](O)[C@H]4O)nn3)ccc2c1` has a pIC50 (Alpha-galactosidase) of 4.77, an inhibition (Prunus dulcis) of less than 50% and an inhibition [6] of 64%. The inhibition (Bos taurus [7]) was less than 50%, the pIC50 [8] was 4.72 and the inhibition [9] was less than 50%. It also gave a pIC50 (Beta-galactosidase) of 4.38 and a Ratio IC50 [10] of 10.

With `O[C@@H]1[C@H](O)CN[C@@H]1CCn1cc(-c2ccccc2)nn1` the inhibition [1] was 60%, the inhibition (Bos taurus [2]) was 49% and the inhibition [3] was 89%. The pIC50 (Alpha-galactosidase) was 3.97, the inhibition [4] was 78% and the inhibition (Saccharomyces cerevisiae) was “inactive”. The inhibition (Oryza sativa) was “inactive”, the inhibition (Aspergillus niger) was “inactive” and the inhibition (Prunus dulcis) was 96%. The pIC50 [11] was 4.96, the inhibition [5] was “inactive” and the inhibition (Cornu aspersum) was “inactive”. The inhibition (Canavalia ensiformis) was “inactive”.
